Measurements from the M2OR odorant receptor database.

Key:
Details in all cases: stereoisomer not certain
UniProt Q8VF43 = biological target: T1, UniProt Q8VF43
T1 sequence (whole entry): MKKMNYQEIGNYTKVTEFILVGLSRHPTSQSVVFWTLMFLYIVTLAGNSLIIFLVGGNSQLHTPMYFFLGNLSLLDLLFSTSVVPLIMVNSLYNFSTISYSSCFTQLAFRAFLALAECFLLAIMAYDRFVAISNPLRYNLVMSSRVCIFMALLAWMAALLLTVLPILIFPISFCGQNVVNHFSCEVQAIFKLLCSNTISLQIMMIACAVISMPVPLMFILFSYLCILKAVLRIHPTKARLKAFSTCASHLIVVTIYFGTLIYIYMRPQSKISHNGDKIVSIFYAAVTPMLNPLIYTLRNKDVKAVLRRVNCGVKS
How it was run: (§1)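 Values were gathered from published papers (main text and supplementary material), with extra details requested from the original authors when needed, and checked for typos and inconsistencies. Each receptor–molecule pair is called responsive (active) if the original authors judged the measured signal statistically different from baseline, and non-responsive (inactive) otherwise. Assay methods varied by source, often transient mammalian cell-line luciferase assays. Recorded details include cell line, G-protein, co-transfected protein and tags.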

UniProt Q8VF52 = biological target: T2, UniProt Q8VF52
T2 sequence (whole entry): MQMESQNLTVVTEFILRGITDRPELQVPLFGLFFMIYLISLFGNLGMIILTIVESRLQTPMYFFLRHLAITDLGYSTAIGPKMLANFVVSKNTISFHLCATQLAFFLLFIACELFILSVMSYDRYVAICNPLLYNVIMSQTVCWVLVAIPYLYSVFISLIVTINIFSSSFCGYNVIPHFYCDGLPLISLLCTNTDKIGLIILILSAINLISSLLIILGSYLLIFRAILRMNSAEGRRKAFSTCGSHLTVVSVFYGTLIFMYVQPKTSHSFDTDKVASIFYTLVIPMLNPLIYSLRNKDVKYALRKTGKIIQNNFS
How it was run: as §1

UniProt Q8VFM8 = biological target: T3, UniProt Q8VFM8
T3 sequence (whole entry): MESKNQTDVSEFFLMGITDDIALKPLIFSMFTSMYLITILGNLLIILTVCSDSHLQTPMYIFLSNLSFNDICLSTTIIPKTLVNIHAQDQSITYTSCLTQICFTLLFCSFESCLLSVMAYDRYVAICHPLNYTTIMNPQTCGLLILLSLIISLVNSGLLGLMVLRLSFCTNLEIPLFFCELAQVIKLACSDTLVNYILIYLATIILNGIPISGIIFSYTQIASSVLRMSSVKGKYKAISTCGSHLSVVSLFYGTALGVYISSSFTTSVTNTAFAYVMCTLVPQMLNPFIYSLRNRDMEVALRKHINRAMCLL
How it was run: as §1

UniProt Q8VFP5 = biological target: T4, UniProt Q8VFP5
T4 sequence (whole entry): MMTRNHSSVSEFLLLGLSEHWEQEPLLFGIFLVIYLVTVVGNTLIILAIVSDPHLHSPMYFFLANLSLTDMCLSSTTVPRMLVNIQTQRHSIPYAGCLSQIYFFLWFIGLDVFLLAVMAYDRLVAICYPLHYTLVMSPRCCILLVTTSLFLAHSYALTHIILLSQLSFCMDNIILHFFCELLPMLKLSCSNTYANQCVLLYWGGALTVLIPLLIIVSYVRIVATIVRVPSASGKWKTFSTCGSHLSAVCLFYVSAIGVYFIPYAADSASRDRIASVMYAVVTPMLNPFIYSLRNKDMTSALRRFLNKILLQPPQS
How it was run: as §1

UniProt Q8VG01 = biological target: T5, UniProt Q8VG01
T5 sequence (whole entry): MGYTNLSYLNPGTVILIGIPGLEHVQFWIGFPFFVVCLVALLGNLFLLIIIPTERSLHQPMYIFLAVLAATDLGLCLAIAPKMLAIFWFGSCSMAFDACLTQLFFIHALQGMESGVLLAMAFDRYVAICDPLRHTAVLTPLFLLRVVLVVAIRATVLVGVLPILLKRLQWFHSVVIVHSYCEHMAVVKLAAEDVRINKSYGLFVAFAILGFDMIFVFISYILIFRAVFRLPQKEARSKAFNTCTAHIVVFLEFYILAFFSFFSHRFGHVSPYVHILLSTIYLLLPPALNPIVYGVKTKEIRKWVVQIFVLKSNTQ
How it was run: as §1

UniProt Q8VFV2 = biological target: UniProt Q8VFV2
How it was run: as §1

UniProt Q8VFV3 = biological target: UniProt Q8VFV3
How it was run: as §1

UniProt Q8VFV8 = biological target: UniProt Q8VFV8
How it was run: as §1

UniProt Q8VFW7 = biological target: UniProt Q8VFW7
How it was run: as §1

Chain of UniProt Q8VFV3 (Q8VFV3 as listed by the source): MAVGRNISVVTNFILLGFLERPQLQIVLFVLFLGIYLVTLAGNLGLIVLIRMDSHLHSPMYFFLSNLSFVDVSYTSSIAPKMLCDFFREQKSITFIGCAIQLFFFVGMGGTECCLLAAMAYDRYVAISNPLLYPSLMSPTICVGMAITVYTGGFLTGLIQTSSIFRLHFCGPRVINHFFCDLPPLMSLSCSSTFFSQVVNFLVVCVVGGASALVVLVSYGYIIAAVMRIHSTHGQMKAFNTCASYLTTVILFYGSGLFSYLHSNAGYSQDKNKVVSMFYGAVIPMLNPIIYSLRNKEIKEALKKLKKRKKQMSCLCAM
Chain of UniProt Q8VFW7 (Q8VFW7 as listed by the source): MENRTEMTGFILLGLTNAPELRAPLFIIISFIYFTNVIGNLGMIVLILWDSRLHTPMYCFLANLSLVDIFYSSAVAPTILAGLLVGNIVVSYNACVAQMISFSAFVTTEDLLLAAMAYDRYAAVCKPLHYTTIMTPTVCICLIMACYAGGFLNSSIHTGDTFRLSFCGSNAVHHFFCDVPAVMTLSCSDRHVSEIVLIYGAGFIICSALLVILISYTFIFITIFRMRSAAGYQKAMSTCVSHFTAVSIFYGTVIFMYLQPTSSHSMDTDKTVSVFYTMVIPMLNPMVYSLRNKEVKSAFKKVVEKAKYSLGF
Chain of UniProt Q8VFV2 (Q8VFV2 as listed by the source): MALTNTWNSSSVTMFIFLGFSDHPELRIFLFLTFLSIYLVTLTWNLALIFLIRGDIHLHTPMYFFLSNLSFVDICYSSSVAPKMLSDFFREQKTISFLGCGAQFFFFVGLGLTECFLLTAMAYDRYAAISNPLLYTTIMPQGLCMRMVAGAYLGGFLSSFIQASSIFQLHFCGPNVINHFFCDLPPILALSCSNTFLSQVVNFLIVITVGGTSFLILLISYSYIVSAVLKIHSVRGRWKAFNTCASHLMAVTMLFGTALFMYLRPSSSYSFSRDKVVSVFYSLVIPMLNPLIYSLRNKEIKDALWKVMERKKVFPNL
Chain of UniProt Q8VFV8 (Q8VFV8 as listed by the source): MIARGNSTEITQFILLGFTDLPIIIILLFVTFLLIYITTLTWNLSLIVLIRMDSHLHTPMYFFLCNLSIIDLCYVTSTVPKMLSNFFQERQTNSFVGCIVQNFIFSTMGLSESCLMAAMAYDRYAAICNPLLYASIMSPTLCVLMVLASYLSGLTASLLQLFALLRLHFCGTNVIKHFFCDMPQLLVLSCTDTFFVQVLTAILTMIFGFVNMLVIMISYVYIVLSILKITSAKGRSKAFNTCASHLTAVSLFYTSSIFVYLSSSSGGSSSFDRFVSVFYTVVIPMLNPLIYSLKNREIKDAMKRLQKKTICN

Row | SMILES | odorant receptor agonist call (UniProt Q8VF43) | odorant receptor agonist call (UniProt Q8VF52) | odorant receptor agonist call (UniProt Q8VFM8) | odorant receptor agonist call (UniProt Q8VFP5) | odorant receptor agonist call (UniProt Q8VG01) | odorant receptor agonist call (UniProt Q8VFV2) | odorant receptor agonist call (UniProt Q8VFV3) | odorant receptor agonist call (UniProt Q8VFV8) | odorant receptor agonist call (UniProt Q8VFW7)
1 | CC(=O)OCc1ccc2c(c1)OCO2 | inactive | inactive | inactive | inactive | inactive |  |  |  | 
2 | CCN(CC)CC | inactive | inactive | inactive | inactive | inactive |  |  |  | 
3 | Cc1c(C)c(C)c(C=O)c(C)c1C | inactive | active | inactive | inactive | inactive |  |  |  | 
4 | CC(C)CCN | inactive | inactive | inactive | inactive | inactive |  |  |  | 
5 | Cc1ccc(C(C)C)cc1 | inactive | inactive | inactive | inactive | inactive |  |  |  | 
6 | O=C(OCc1ccccc1)c1ccccc1O | inactive | inactive | inactive | inactive | inactive |  |  |  | 
7 | C=C1C2CCC(C2)C1(C)C (centres undefined) | inactive | inactive | inactive | inactive | inactive |  |  |  | 
8 | C=CC(=O)CCCCC | inactive | inactive | inactive | inactive | inactive |  |  |  | 
9 | CC1CCCCCCCCCCCCC(=O)C1 (centres undefined) |  |  |  |  |  | inactive | inactive | inactive | inactive
10 | CC(C)CS | inactive | inactive | inactive | inactive | inactive |  |  |  | 
11 | CCCC(C)C(=O)OCC (centres undefined) | inactive | inactive | inactive | inactive | inactive |  |  |  | 
12 | CC(C)=CCCC(C)=CCOC(=O)C(C)C | inactive | inactive | inactive | inactive | inactive |  |  |  | 
13 | COc1cnccn1 | inactive | inactive | inactive | inactive | inactive |  |  |  | 
14 | CCCCCOC(=O)CC | inactive | inactive | inactive | inactive | inactive |  |  |  | 
15 | CC1CCC(C(C)C)C(=O)C1 (centres undefined) | inactive | inactive | inactive | inactive | inactive |  |  |  | 
16 | CCCCCCCCCC=CC=O | inactive | inactive | inactive | inactive | inactive |  |  |  | 
17 | CC1(C)CC(=O)CC(=O)C1 | inactive | inactive | inactive | inactive | inactive |  |  |  | 
